In ChEMBL document CHEMBL1145036, “Inhibition of papilloma formation by analogues of 7,8-dihydroretinoic acid” (2003):
Several values for one entry are separate records, joined by “and”; a condition that tells them apart may be missing. Equal values may be shown once.

How the values were obtained:
[1] = target: T1, Retinoic acid receptor alpha (Mus musculus) (UniProt P11416); test: Inhibition of [3H]-retinoic acid binding to murine retinoic acid receptor RAR alpha; set-up: concentration or dose not given beside the values; conditions: concentration not given here
T1 sequence (whole entry): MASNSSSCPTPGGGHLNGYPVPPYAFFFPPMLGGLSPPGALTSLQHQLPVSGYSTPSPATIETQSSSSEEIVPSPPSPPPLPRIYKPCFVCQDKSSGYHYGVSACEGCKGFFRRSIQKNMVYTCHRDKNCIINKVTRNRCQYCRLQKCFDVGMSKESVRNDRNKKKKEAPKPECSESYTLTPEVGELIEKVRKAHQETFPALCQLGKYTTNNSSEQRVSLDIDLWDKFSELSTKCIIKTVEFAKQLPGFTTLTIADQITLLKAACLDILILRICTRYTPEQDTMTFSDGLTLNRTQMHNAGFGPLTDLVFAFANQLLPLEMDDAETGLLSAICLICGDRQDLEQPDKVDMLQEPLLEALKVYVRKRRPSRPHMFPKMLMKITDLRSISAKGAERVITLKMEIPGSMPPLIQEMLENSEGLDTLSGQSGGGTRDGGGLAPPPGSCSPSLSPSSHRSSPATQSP
Summary of the method: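 RARα binding: inhibition of tritiated retinoic acid binding by a 200-fold molar excess of unlabeled retinoid, expressed as percent inhibition.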

[2] = organism: Mus musculus; test: Antitumor activity in CD-1 female mouse skin Papilloma assay; type: functional
Summary of the method: (§1)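 CD-1 female mice. Initiation with DMBA (0.2 μmol in 0.2 mL acetone) on shaved dorsal skin. Promotion began 14 days later with TPA (10 nmol in acetone) twice weekly. Retinoid applied topically in 0.2 mL acetone to the same area. Dose-response used 137.7/135.7, 45.9, 15.3 or 5.1 nmol. Papillomas counted per mouse at day 83–89 after promotion start. Tumor-free mice also recorded. ED50 derived from the dose-response.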

[3] = organism: Mus musculus; test: Antitumor activity in CD-1 female mouse skin Papilloma assay at 15.3 nmol dose; type: functional; summary of the method: as §1
[4] = organism: Mus musculus; test: Antitumor activity in CD-1 female mouse skin Papilloma assay at 45.9 nmol dose; type: functional; summary of the method: as §1
[5] = organism: Mus musculus; test: Antitumor activity in CD-1 female mouse skin Papilloma assay at 5.1 nmol dose; type: functional; summary of the method: as §1
[6] = organism: Mus musculus; test: Antitumor activity in CD-1 female mouse skin Papilloma assay at 135.7 nmol dose; type: functional; summary of the method: as §1

CC(/C=C/C=C(\C)C(=O)Nc1ccc(C(C)(C)C)cc1C(C)(C)C)=C\C(=O)O
inhibition [1]: 0% | ED50 [2]: > 100 nmol

CC(/C=C/C=C(\C)C(=O)Nc1c(C)cc(C(C)(C)C)cc1C(C)(C)C)=C\C(=O)O
inhibition [1]: 15%

CC(/C=C/C=C(\C)COc1ccc(F)cc1C)=C\C(=O)O
inhibition [1]: 0% | ED50 [2]: 45.9 nmol

CC(/C=C/C=C(\C)COc1c(C)cc(C)cc1C)=C\C(=O)O
inhibition [1]: 30% | ED50 [2]: 60 nmol

CC1=C(/C=C/C(C)=C/C=C/C(C)=C/C(=O)O)C(C)(C)CCC1 [TRETINOIN]
Control [3]: 8% | ED50 [2]: 5.2 nmol

COC(=O)/C=C(C)/C=C/C=C(\C)C(=O)Nc1ccc(C(C)(C)C)cc1C(C)(C)C
ED50 [2]: > 100 nmol

COc1ccc(OC/C(C)=C/C=C/C(C)=C/C(=O)O)c(C(C)(C)C)c1
inhibition [1]: 25% | ED50 [2]: > 100 nmol

CC(/C=C/C=C(\C)COc1ccc(C(C)(C)C)cc1C(C)(C)C)=C\C(=O)O
inhibition [1]: 5% | ED50 [2]: > 45.9 nmol

COc1cc(NC(=O)/C(C)=C/C=C/C(C)=C/C(=O)O)cc(OC)c1
ED50 [2]: > 45.9 nmol

CC(/C=C/C=C(\C)C(=O)Nc1c(C)cc(C)cc1C)=C\C(=O)O
ED50 [2]: > 100 nmol

CC(/C=C/C=C(\C)COc1cc(C)cc(C)c1C)=C\C(=O)O
Control [3]: 66% | No. of tumors/mouse [3]: 22 and 9.2 | Control [4]: 36% | No. of tumors/mouse [4]: 15 and 5 | inhibition [1]: 30% | Control [5]: 89% | No. of tumors/mouse [5]: 29 and 12.4 | Control [6]: 10% | ED50 [2]: 27 nmol

CC(/C=C/C=C(\C)COc1c(Cl)cc(F)cc1Cl)=C\C(=O)O
ED50 [2]: > 100 nmol

CCOC(=O)/C=C(C)/C=C/C=C(C)/C=C/c1c(C)cc(OC)c(C)c1C [ETRETINATE]
ED50 [2]: 7.2 nmol
